Compound activity from PubChem.
Hck Nef HTS: inhibitors of human Hck kinase activated by Nef; P08631; AID 463187; inhibition, % at 20 µM; 220,000 compounds, 0.68% hits; Recombinant Hck-YEEI plus Nef, Z-Lyte FRET kinase assay;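 active = Hck-Nef kinase inhibition above about 50%, limit read from the data; inactive = inhibition below that limit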
Runt-CBFb FRET: inhibitors of human RUNX1 Runt domain binding to CBFb; Q01196+Q13951; Cerulean-Runt/Venus-CBFb FRET ratio 530/480, 1 h; inhibition, % at 20 µM; 220,000 compounds, 0.46% hits; AID 1496;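 active = inhibition over about 50% at 20 µM in the single-dose screen, limit read from the data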
Target sequence (Q01196 whole entry, looked up, the tested form may be a part): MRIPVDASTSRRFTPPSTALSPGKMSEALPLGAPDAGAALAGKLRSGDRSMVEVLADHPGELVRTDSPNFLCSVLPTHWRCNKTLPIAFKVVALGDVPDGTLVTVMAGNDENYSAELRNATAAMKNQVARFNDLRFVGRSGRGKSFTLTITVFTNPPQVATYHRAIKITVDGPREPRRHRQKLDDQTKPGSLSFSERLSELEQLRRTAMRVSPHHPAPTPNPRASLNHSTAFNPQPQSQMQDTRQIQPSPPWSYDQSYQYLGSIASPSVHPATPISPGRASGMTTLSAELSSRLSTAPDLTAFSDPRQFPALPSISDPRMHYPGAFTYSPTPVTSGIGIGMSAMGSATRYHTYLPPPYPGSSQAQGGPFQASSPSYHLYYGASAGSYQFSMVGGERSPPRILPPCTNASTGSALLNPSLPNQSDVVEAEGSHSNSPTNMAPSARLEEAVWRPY
Target sequence (Q13951 whole entry, looked up, the tested form may be a part): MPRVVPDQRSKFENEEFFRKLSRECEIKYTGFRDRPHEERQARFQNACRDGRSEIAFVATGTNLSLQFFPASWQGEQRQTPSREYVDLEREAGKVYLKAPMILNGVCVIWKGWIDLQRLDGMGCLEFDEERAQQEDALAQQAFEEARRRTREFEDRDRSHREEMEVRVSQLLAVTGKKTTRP
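test system = Cerulean-tagged RUNX1 Runt domain (FRET donor) fusion protein | reagent = Venus-CBFb binding partner, 100 nM | incubation = protein complex preformed 1 h, compound exposure 1 h, room temperature, dark | detection = FRET fluorescence | read-out basis = loss of energy transfer signal | controls = 5 µM unlabeled CBFb as full-inhibition high control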
RanGTP-Impb inh: inhibitors of RanGTP-importin-beta interaction, primary screen, biochemical, FRET, CFP-Ran, YFP-importin-beta, homogeneous | cell-free CFP-Ran/YFP-importin-beta FRET ratio | inhibition, % (no concentration beside the values) | 300,000 compounds, 1.1% hits | AID 2216;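 active = more than half of the replicate wells show a fall in the fluorescence ratio signal beyond about 16%, limit read from the data, passing the limit was not always enough; inconclusive = exactly half of the replicate wells pass the set limit; inactive = fewer than half of replicates pass the limit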
Runt-SMMHC FRET: inhibitors of human RUNX1 Runt domain binding to CBFb-SMMHC | Q01196+Q13951 | 220,000 compounds, 0.74% hits | Cerulean-Runt/Venus-CBFb-SMMHC FRET ratio 530/480, 1 h | inhibition, % at 20 µM | AID 1434;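 active = mean inhibition across duplicate retests at 20 µM reaching about 50%, limit read from the data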;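 also: inhibitors lower the FRET ratio by blocking Runt binding to CBFb-SMMHC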
TbHK1 inh: T. brucei hexokinase 1 inhibition. AID 1430. recombinant TbHK1, G6PDH-coupled NADH A340. 220,000 compounds, 0.11% hits. inhibition, % at 10 µM;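 active = inhibition of 50% or more in the single-dose primary screen; inactive = inhibition below 50%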
YIC counter: counter-screen: alters YIC FRET probe signal; shares compounds with RanGTP-Impb inh; Purified YIC probe, intramolecular FRET ratio YFP/CFP; IC50, µM; 1,000 compounds, 40% hits; AID 435026;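 active = fitted half-maximal inhibitory concentration no more than tenfold above the top dose tested; inconclusive = flat fit with 30 to 70% activity, or poor fit; inactive = half-maximal concentration beyond tenfold above the top dose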
Each line names hits and unclear results; the compound was inactive in the other large screens (follow-up assays come after a bar, where shown). The list is not random: actives were taken first. Their share in the collection is about 1.9%.

Cc1ccc(S(=O)(=O)Nc2nc3ccccc3nc2NCc2ccco2)cc1	RanGTP-Impb inh 20 | YIC counter 13
Cc1ccc(NC(=O)c2ccc(CSc3nnc(C)s3)cc2)cc1	none
O=C(Oc1ccc2c3c(c(=O)oc2c1)CCCC3)c1cccs1	none
CCC(=O)NCCNc1nc2cc(C)c(C)cc2cc1C#N	RanGTP-Impb inh 33.7 | YIC counter 14.4
CCN(CC)S(=O)(=O)c1cc(C(=O)Nc2ccccc2[N+](=O)[O-])ccc1Cl	RanGTP-Impb inh 25 | YIC counter inactive
O=C(NCCc1ccccc1)C(=O)c1c[nH]c2ccccc12	none (no result: Hck Nef HTS, Runt-CBFb FRET, Runt-SMMHC FRET, TbHK1 inh)
Cc1cccc2cc(C#N)c(NCCCn3ccnc3)nc12	RanGTP-Impb inh 34.8, Runt-SMMHC FRET 85.6 | YIC counter 20.2
Cc1csc(NC(=O)CSc2nc(C)cs2)n1	none
Cc1ccc(S(=O)(=O)N2CCN(c3ccccc3)CC2)c(C)c1	none (no result: Hck Nef HTS, Runt-CBFb FRET, Runt-SMMHC FRET, TbHK1 inh)
Cc1cc(C)c(C#N)c(Nc2ccccc2C)n1	RanGTP-Impb inh 19 (no result: Hck Nef HTS, Runt-CBFb FRET, Runt-SMMHC FRET, TbHK1 inh) | YIC counter inactive
CC1(C)CC(=O)C=C(Nc2ccc(S(N)(=O)=O)cc2)C1	RanGTP-Impb inh 22 | YIC counter inactive
CC(C)c1ccc(O)c(NC(=S)NC(=O)c2ccc3c(c2)OCO3)c1	none (no result: Hck Nef HTS, Runt-CBFb FRET, Runt-SMMHC FRET, TbHK1 inh)
Cn1c(=O)[nH]c2c(nc(-c3ccc(Cl)cc3)n2C)c1=O	RanGTP-Impb inh 18.2 (no result: Hck Nef HTS, Runt-CBFb FRET, Runt-SMMHC FRET, TbHK1 inh) | YIC counter 31.9
CC(C)(C)c1cc(=O)n2[nH]c(N)nc2n1	none
CC(C)Sc1nc(N2CCOCC2)c2c3c(sc2n1)COC(C)(C)C3	RanGTP-Impb inh 23 | YIC counter inactive
C#CCOc1ccc(C2C3=C(CC(C)(C)CC3=O)N(CC(=O)O)C3=C2C(=O)CC(C)(C)C3)cc1OC	RanGTP-Impb inh 22 (no result: Hck Nef HTS, Runt-CBFb FRET, Runt-SMMHC FRET, TbHK1 inh) | YIC counter 39
CCc1cc(=O)oc2cc3oc(C)c(C)c3cc12	none (no result: Runt-CBFb FRET)
O=c1cc(N2CCC3(CC2)OCCO3)[nH]c(=O)n1C1CCCCC1	none
CCCC(=O)Nc1ccc(Cl)c(NC(=O)c2cccnc2)c1	none
CCOC(=O)C(NCCc1ccccc1F)(NC(C)=O)C(F)(F)F (centres undefined)	none
CCOC(=O)N/N=C(\C)c1ccccc1OC(F)F	none
COc1ccccc1C1CC(c2ccc(Cl)cc2)Nc2nc(N)nn21 (centres undefined)	RanGTP-Impb inh 18 | YIC counter inactive
COC(=O)C1=C(N)Oc2cc(C)n(CC3CCCO3)c(=O)c2C1c1ccccc1 (centres undefined)	none
CCCNC(=O)NNC(=O)c1ccc(F)cc1	none
CCOC(=O)N1CC=C2C(C#N)=C(N)C(C#N)(C#N)[C@H](c3ccsc3)[C@H]2C1	none
N#Cc1c(N)n(CCNC(=O)c2ccc(Cl)cc2)c2nc3ccccc3nc12	Runt-CBFb FRET 94.0, RanGTP-Impb inh 27.9 | YIC counter 2.04
CC(C)(C)CN1CCC(n2nccc2NC(=O)c2ccccc2Cl)CC1	RanGTP-Impb inh 19.7 (no result: Hck Nef HTS, Runt-CBFb FRET, Runt-SMMHC FRET, TbHK1 inh) | YIC counter inactive
C/C(=N\N=C1\NC(=O)C(CC(=O)Nc2ccccc2F)S1)C1CCCCC1 (centres undefined)	none (no result: Hck Nef HTS, Runt-CBFb FRET, Runt-SMMHC FRET, TbHK1 inh)
NS(=O)(=O)c1ccc(N=Nc2c[nH]c(=O)c(O)c2)cc1	RanGTP-Impb inh 28 | YIC counter inactive
O=C(Nc1ccccc1-c1nnc(SCc2ccccc2Cl)o1)c1ccccc1	none
CCC(C)c1ccccc1NC(=O)CN1CCN(C/C=C/c2ccccc2)CC1 (centres undefined)	none
COc1ccc(C(=O)COC(=O)c2cccc(-n3cnnn3)c2)c(OC)c1	none (no result: Hck Nef HTS, Runt-CBFb FRET, Runt-SMMHC FRET, TbHK1 inh)
Cc1cccc(C(=O)Nc2ccnc(-c3ccncc3)n2)c1	none
CCn1c(=O)cc(N2CCC3(CC2)OCCO3)[nH]c1=O	RanGTP-Impb inh 24 | YIC counter inactive
O=C(c1cc2ccccc2oc1=O)N1CCN(CCc2ccccc2)CC1	RanGTP-Impb inh 33, Runt-SMMHC FRET 77 | YIC counter 7.3
COc1cc(CNCCCN2CCOCC2)cc(Cl)c1OCC(=O)NC(C)(C)C	none (no result: Hck Nef HTS, Runt-CBFb FRET, Runt-SMMHC FRET, TbHK1 inh)
Cc1ccc2cc(C#N)c(NCCNC(=O)C3CC3)nc2c1C	RanGTP-Impb inh 16.4, Runt-SMMHC FRET 102.6 | YIC counter 46.9
CCN(CC)c1ccc(/C=N/NC(=O)c2c(Cl)cnn2C)c(O)c1	Runt-CBFb FRET 74, RanGTP-Impb inh 22, Runt-SMMHC FRET 83 | YIC counter 4
COC(=O)c1ccc2c(=O)n(CCN3CCOCC3)c(SCC(=O)C(C)(C)C)nc2c1	RanGTP-Impb inh 19 | YIC counter inactive
CSc1ccc(CN2CCC(n3nccc3NC(=O)C3CCOC3)CC2)cc1 (centres undefined)	none (no result: Hck Nef HTS, Runt-CBFb FRET, Runt-SMMHC FRET, TbHK1 inh)
O=C(Nc1ccc(Br)cc1Cl)NC1CC1	RanGTP-Impb inh inconclusive
